Measured values: ChEMBL document CHEMBL4052815, “Amphiphilic Modulation of Glycosylated Antitumor Ether Lipids Results in a Potent Triamino Scaffold against Epithelial Cancer Cell Lines and BT474 Cancer Stem Cells” (J Med Chem, 2017)
The source made the active and inactive calls. The rule behind the calls is not given here.

Tests used:
[1] = system: BT-474; experiment: Cytotoxicity against human BT474 cancer stem cell spheroids assessed as decrease in cell viability at 2 to 10 uM after 3 days by MTS assay
[2] = system: MDA-MB-231; experiment: Cytotoxicity against human MDA-MB-231 cells assessed as decrease in cell viability after 48 hrs by MTS assay; assay type: functional; conditions: MDA-MB-231, 48 h
Method in brief: (§1)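 Cells grown at 37 °C, 5% CO2, with 10% FBS and penicillin/streptomycin: MDA-MB-231, JIMT1 and DU145 in DMEM, PC3 in F12K, BT474 in Hybricare, MiaPaCa2 in DMEM plus 2.5% horse serum. Cells (7500–9000/well) were plated for 24 h, then exposed to 0–20 µM for 48 h. MTS was added for 1–4 h and OD490 read, blank-subtracted, relative to vehicle. CC50 was read from plots; mean ± SD, six independent determinations.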

[3] = system: JIMT-1; experiment: Cytotoxicity against human JIMT1 cells assessed as decrease in cell viability after 48 hrs by MTS assay; assay type: functional; conditions: JIMT-1, 48 h
Method in brief: as §1

[4] = system: BT-474; experiment: Cytotoxicity against human BT474 cells assessed as decrease in cell viability after 48 hrs by MTS assay; assay type: functional; conditions: BT-474, 48 h
Method in brief: as §1

[5] = system: DU-145; experiment: Cytotoxicity against human DU145 cells assessed as decrease in cell viability after 48 hrs by MTS assay; assay type: functional; conditions: DU-145, 48 h
Method in brief: as §1

[6] = system: PC-3; experiment: Cytotoxicity against human PC3 cells assessed as decrease in cell viability after 48 hrs by MTS assay; assay type: functional; conditions: PC-3, 48 h
Method in brief: as §1

[7] = system: MIA PaCa-2; experiment: Cytotoxicity against human MIAPaCa2 cells assessed as decrease in cell viability after 48 hrs by MTS assay; assay type: functional; conditions: MIA PaCa-2, 48 h
Method in brief: as §1

[8] = system: BT-474; experiment: Induction of disintegration of human BT474 cancer stem cell spheroids at 20 uM after 3 days by microscopic method; assay type: functional, cell-based
Method in brief: (§2)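 BT474 stem-cell spheroids (ALDH1-sorted, formed over 6 days in Mammocult on ultra-low adhesion plates) exposed to 0, 7.5 or 20 µM for 3 days. Integrity was judged by light microscopy at ×10 against untreated spheroid wells.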

[9] = system: BT-474; experiment: Cytotoxicity against human BT474 cancer stem cell spheroids assessed as cell viability at 20 uM after 3 days by MTS assay relative to control; conditions: BT-474, 72 h
[10] = system: BT-474; experiment: Induction of disintegration of human BT474 cancer stem cell spheroids at 7.5 uM after 3 days by microscopic method; assay type: functional, cell-based
Method in brief: as §2

[11] = system: DU-145; experiment: Cytotoxicity against human DU145 cells assessed as decrease in cell viability at 2 to 8 uM in presence of pan-caspase inhibitor Q-VD-OPh after 48 hrs by MTS assay; assay type: functional, cell-based
Method in brief: (§3)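 DU145 or JIMT1 cells seeded for 24 h, then given 40 µM pan-caspase inhibitor along with varying compound concentrations. Incubation continued 48 h, then MTS (20% v/v) for 1–4 h, OD490 read. Values are blank-subtracted and relative to vehicle controls; mean ± SD.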

[12] = system: JIMT-1; experiment: Cytotoxicity against human JIMT1 cells assessed as decrease in cell viability at 2 to 8 uM in presence of pan-caspase inhibitor Q-VD-OPh after 48 hrs by MTS assay; assay type: functional, cell-based
Method in brief: as §3

[13] = system: BT-474; experiment: Cytotoxicity against human BT474 cancer stem cell spheroids assessed as decrease in cell viability up to 20 uM after 3 days by MTS assay
[14] = Ratio of compound concentration showing <20% hemolysis in ovine erythrocytes to CC50 for human BT474 cells
[15] = system: BT-549; experiment: Cytotoxicity against human BT549 cells assessed as decrease in cell viability at 6 uM after 48 hrs by MTS assay relative to control; assay type: functional
[16] = system: U-251; experiment: Cytotoxicity against human U251 cells assessed as cell viability at 4 to 8 uM after 48 hrs by MTS assay relative to control; assay type: functional
Method in brief: (§4)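 Exponentially growing cells (7500–9000/well) were seeded for 24 h, then given compound at 0–20 µM for a further 48 h. MTS reagent (20% v/v) was added for 1–4 h and OD490 read. Blanks were cell-free media wells, and viability was expressed relative to vehicle controls. CC50 was read from viability plots; mean ± SD of six independent determinations.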

[17] = system: MDA-MB-231; experiment: Cytotoxicity against human MDA-MB-231 cells assessed as decrease in cell viability at 6 uM after 48 hrs by MTS assay relative to control; assay type: functional
[18] = system: Hs-578T; experiment: Cytotoxicity against human Hs 578T cells assessed as decrease in cell viability after 48 hrs by MTS assay; assay type: functional
[19] = system: A2780S; experiment: Cytotoxicity against human A2780S cells assessed as decrease in cell viability after 48 hrs by MTS assay; assay type: functional
Method in brief: as §4

[20] = system: BT-474; experiment: Cytotoxicity against human BT474 cells assessed as cell viability at 4 to 10 uM after 48 hrs by MTS assay relative to control; assay type: functional
Method in brief: as §1

[21] = system: DU-145; experiment: Cytotoxicity against human DU145 cells assessed as cell viability at 4 to 10 uM after 48 hrs by MTS assay relative to control; assay type: functional
Method in brief: as §1

[22] = system: MDA-MB-231; experiment: Cytotoxicity against human MDA-MB-231 cells assessed as cell viability at 4 to 10 uM after 48 hrs by MTS assay relative to control; assay type: functional
Method in brief: as §1

[23] = Cytotoxicity against human U87 cells assessed as decrease in cell viability after 48 hrs by MTS assay; assay type: functional, U-87MG ATCC; conditions: U-87 MG
Method in brief: as §4

[24] = system: DU-145; experiment: Induction of morphological changes in human DU145 cells at 6 uM after 4 hrs by bright field microscopic method; assay type: functional, cell-based
Method in brief: (§5)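 DU145 and JIMT1 grown in DMEM with 10% FBS and antibiotics, plated 24 h, then given 4–6 µM for 5–6 h (legend: 4 h). Ethidium homodimer-1 was added at 2 µM final, and cells were examined by bright-field and fluorescence microscopy at ×20. Controls: untreated cells, and 0.01% Triton X-100 for 10 min.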

[25] = system: U-251; experiment: Cytotoxicity against human U251 cells assessed as decrease in cell viability after 48 hrs by MTS assay; assay type: functional; conditions: U-251, 48 h
Method in brief: as §4

[26] = system: A2780S; experiment: Cytotoxicity against human A2780S cells assessed as cell viability at 4 to 8 uM after 48 hrs by MTS assay relative to control; assay type: functional
Method in brief: as §4

[27] = system: BT-474; experiment: Cytotoxicity against human BT474 cancer stem cell spheroids assessed as cell viability at 10 uM after 3 days by MTS assay relative to control; conditions: BT-474, 72 h
[28] = system: JIMT-1; experiment: Membranolytic activity in human JIMT1 cells at 6 uM after 4 hrs by ethidium homodimer-1 staining-based fluorescence microscopic method; assay type: functional, cell-based
Method in brief: as §5

[29] = system: JIMT-1; experiment: Induction of morphological changes in human JIMT1 cells at 6 uM after 4 hrs by bright field microscopic method; assay type: functional, cell-based
Method in brief: as §5

[30] = system: DU-145; experiment: Membranolytic activity in human DU145 cells at 6 uM after 4 hrs by ethidium homodimer-1 staining-based fluorescence microscopic method; assay type: functional, cell-based
Method in brief: as §5

[31] = system: JIMT-1; experiment: Cytotoxicity against human JIMT1 cells assessed as cell viability at 4 to 10 uM after 48 hrs by MTS assay relative to control; assay type: functional
Method in brief: as §1

[32] = system: Hs-578T; experiment: Cytotoxicity against human Hs 578T cells assessed as decrease in cell viability at 6 uM after 48 hrs by MTS assay relative to control; assay type: functional
[33] = Cytotoxicity against human A2780C/P cells assessed as decrease in cell viability after 48 hrs by MTS assay; assay type: functional
Method in brief: as §4

[34] = system: BT-549; experiment: Cytotoxicity against human BT549 cells assessed as decrease in cell viability after 48 hrs by MTS assay; assay type: functional; conditions: BT-549, 48 h
[35] = system: MDA-MB-468; experiment: Cytotoxicity against human MDA-MB-468 cells assessed as decrease in cell viability at 6 uM after 48 hrs by MTS assay relative to control; assay type: functional
[36] = Cytotoxicity against human U87 cells assessed as cell viability at 4 to 8 uM after 48 hrs by MTS assay relative to control; assay type: functional, U-87MG ATCC
Method in brief: as §4

[37] = system: MDA-MB-468; experiment: Cytotoxicity against human MDA-MB-468 cells assessed as decrease in cell viability after 48 hrs by MTS assay; assay type: functional; conditions: MDA-MB-468, 48 h
[38] = Cytotoxicity against human A2780C/P cells assessed as cell viability at 4 to 8 uM after 48 hrs by MTS assay relative to control; assay type: functional
Method in brief: as §4

[39] = system: MIA PaCa-2; experiment: Cytotoxicity against human MIAPaCa2 cells assessed as cell viability at 4 to 10 uM after 48 hrs by MTS assay relative to control; assay type: functional
Method in brief: as §1

[40] = system: MDA-MB-453; experiment: Cytotoxicity against human MDA-MB-453 cells assessed as decrease in cell viability after 48 hrs by MTS assay; assay type: functional; conditions: MDA-MB-453, 48 h
[41] = system: MDA-MB-453; experiment: Cytotoxicity against human MDA-MB-453 cells assessed as decrease in cell viability at 6 uM after 48 hrs by MTS assay relative to control; assay type: functional
[42] = system: PC-3; experiment: Cytotoxicity against human PC3 cells assessed as cell viability at 4 to 10 uM after 48 hrs by MTS assay relative to control; assay type: functional
Method in brief: as §1

CCCCCCCCCCCCCCCCOC[C@H](CO[C@@H]1O[C@H](CO)[C@@H](O)[C@H](O)[C@H]1N)OC
Activity [1]: Active | CC50 [2]: 7.1 µM | CC50 [3]: 9 µM | CC50 [4]: 8 µM | CC50 [5]: 10 µM | CC50 [6]: 13.5 µM | CC50 [7]: 9 µM

O=C(O)CCCc1ccc(N(CCCl)CCCl)cc1 [CHLORAMBUCIL]
CC50 [2]: > 150 µM | CC50 [3]: > 150 µM | CC50 [4]: > 150 µM | CC50 [5]: > 150 µM | CC50 [6]: > 150 µM | CC50 [7]: > 150 µM

CCCCCCCCCCCCCCCCOC[C@H](CO[C@@H]1O[C@H](CN)[C@@H](O)[C@H](O)[C@H]1NCCCCCCCCCCCCN)OC
CC50 [2]: 5.5 µM | CC50 [3]: 8 µM | Activity [8]: Active | CC50 [4]: 13.5 µM | CC50 [5]: 7.5 µM | CC50 [6]: 8.5 µM | viability at 20 µM [9]: 0% | Activity [10]: Active | CC50 [7]: 8.5 µM

COc1cccc2c1C(=O)c1c(O)c3c(c(O)c1C2=O)C[C@@](O)(C(=O)CO)C[C@@H]3O[C@H]1C[C@H](N)[C@H](O)[C@H](C)O1
Activity [11]: inactive | Activity [12]: inactive | Activity [10]: inactive | Activity [13]: Active

CCCCCCCCCCCCCCCCOC[C@H](CO[C@@H]1O[C@H](CNCCCCCCCCCCCCN)[C@@H](O)[C@H](O)[C@H]1N)OC
Ratio [14]: 15 | Activity [15]: >95% | Activity [16]: 0% | Activity [1]: Active | CC50 [2]: 1.5 µM | Activity [17]: >95% | CC50 [18]: 1.8 µM | CC50 [19]: 2.4 µM | CC50 [3]: 3.4 µM | Activity [20]: 0% | Activity [21]: 0% | Activity [22]: 0% | Activity [8]: Active | CC50 [4]: 1.6 µM | CC50 [23]: 2.5 µM | CC50 [5]: 3.8 µM | Activity [24]: Active | CC50 [25]: 2.6 µM | Activity [26]: 0% | viability at 10 µM [27]: 2% | Activity [11]: Active | Activity [28]: inactive | Activity [29]: Active | Activity [30]: inactive | Activity [31]: 0% | Activity [12]: Active | Activity [32]: >95% | CC50 [33]: 3.8 µM | CC50 [34]: 2.5 µM | CC50 [6]: 2 µM | Activity [35]: >95% | Activity [36]: 0% | CC50 [37]: 2 µM | Activity [38]: 0% | Activity [39]: 0% | viability at 20 µM [9]: 0% | CC50 [40]: 4 µM | Activity [10]: Active | Activity [41]: >95% | Activity [42]: 0% | CC50 [7]: 4 µM

CCCCCCCCCCCCCCCCOC[C@H](CO[C@@H]1O[C@H](CNCCCN)[C@@H](O)[C@H](O)[C@H]1N)OC
CC50 [2]: 13.5 µM | CC50 [3]: 13.5 µM | Activity [8]: inactive | CC50 [4]: > 20 µM | CC50 [5]: 16.5 µM | CC50 [6]: 12.5 µM | viability at 20 µM [9]: 0% | Activity [10]: Active | CC50 [7]: 18.5 µM
